What was measured:
[1] = Plasma concentration in nonobese human subjects at 4 mg/kg, iv administered as single dose 30 mins infusion measured after 24 hrs; assay type: ADME, organism-based; design: dose 4 mg/kg, route intravenous
[2] = Half life in nonobese adult human at 4 mg/kg, iv administered as single dose 30 mins infusion; assay type: ADME, organism-based; design: dose 4 mg/kg, route intravenous; settings: in vivo
[3] = Half life in healthy human subjects at 6 mg/kg, iv administered as 30 mins infusion every 24 hrs measured on day 4; assay type: ADME, organism-based; design: dose 6 mg/kg, route intravenous; settings: in vivo
[4] = Tmax in cancer patient with neutropenic fever at 6 mg/kg, iv administered as 30 mins infusion every 24 hrs; assay type: ADME, organism-based; design: dose 6 mg/kg, route intravenous; settings: human, in vivo
Summary of the method: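 29 adult oncology patients with neutropenic fever received 6 mg/kg (total body weight) daptomycin as a 30-min IV infusion every 24 h. Plasma was sampled predose, at end of infusion, and 0.5, 1, 2, 4, 8, 12 and 24 h after infusion start. Total drug was measured by validated HPLC (linear 1–100 μg/ml, detection limit 1 μg/ml). Tmax was the observed value, analysed noncompartmentally.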

[5] = Clearance in healthy human subjects at 6 mg/kg, iv administered as 30 mins infusion every 24 hrs measured on day 4; assay type: ADME, organism-based; design: dose 6 mg/kg, route intravenous; settings: in vivo
[6] = Drug excretion in adult human subjects urine assessed as unchanged drug at 6 mg/kg, iv administered as single dose 30 mins infusion; assay type: ADME, organism-based; design: dose 6 mg/kg, route intravenous; settings: read-out: Drug uptake
[7] = Cmax in nonobese human at 4 mg/kg, iv administered as single dose 30 mins infusion; assay type: ADME, organism-based; design: dose 4 mg/kg, route intravenous; settings: in vivo
[8] = Cmax in cancer patient with neutropenic fever at 6 mg/kg, iv administered as 30 mins infusion every 24 hrs; assay type: ADME, organism-based; design: dose 6 mg/kg, route intravenous; settings: human, in vivo
Summary of the method: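 First 6 mg/kg dose given over 30 min IV (q24h) to 29 neutropenic febrile adult cancer patients. Serial plasma was taken predose, at end of infusion, and at 0.5–24 h. Total concentration was measured by validated HPLC (limit of detection 1 μg/ml). Cmax is the observed peak value, reported as mean ± SD and range.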

[9] = Cmax in nonobese adult human at 4 mg/kg, iv administered as single dose 30 mins infusion; assay type: ADME, organism-based; design: dose 4 mg/kg, route intravenous; settings: in vivo
[10] = AUC (0 to infinity) in healthy human subjects at 12 mg/kg, iv administered as 30 mins infusion every 24 hrs measured on day 4; assay type: ADME, organism-based; design: time infinity, dose 12 mg/kg, route intravenous; settings: plasma
[11] = Clearance in adult human subjects at 6 mg/kg, iv administered as single dose 30 mins infusion; assay type: ADME, organism-based; design: dose 6 mg/kg, route intravenous; settings: in vivo
[12] = Drug excretion in nonobese human at 4 mg/kg, iv administered as single dose 30 mins infusion; assay type: ADME, organism-based; design: dose 4 mg/kg, route intravenous; settings: in vivo, read-out: Drug uptake
[13] = test system: Staphylococcus; test: Antimicrobial activity against Staphylococcus; assay type: functional
[14] = Volume of distribution at steady state in nonobese human at 4 mg/kg, iv administered as single dose 30 mins infusion; assay type: ADME, organism-based; design: dose 4 mg/kg, route intravenous; settings: in vivo, read-out: Vdss
[15] = AUC (0 to infinity) in healthy human at 6 mg/kg, iv administered as 30 mins infusion every 24 hrs measured on day 7; assay type: ADME, organism-based; design: time infinity, dose 6 mg/kg, route intravenous; settings: plasma
[16] = test system: Homo sapiens; test: Unbound clearance in healthy human at 4 mg/kg, iv administered as 30 mins infusion every 24 hrs measured on day 1; assay type: ADME, organism-based; design: dose 4 mg/kg, route intravenous; settings: in vivo
[17] = Half life in moderately obese adult human at 4 mg/kg, iv administered as single dose 30 mins infusion; assay type: ADME, organism-based; design: dose 4 mg/kg, route intravenous; settings: in vivo
[18] = Cmax in healthy human subjects at 10 mg/kg, iv administered as 30 mins infusion every 24 hrs measured on day 14; assay type: ADME, organism-based; design: dose 10 mg/kg, route intravenous; settings: in vivo
[19] = Apparent volume of distribution during terminal phase in healthy human subjects at 6 mg/kg, iv administered as 30 mins infusion every 24 hrs measured on day 4; assay type: ADME, organism-based; design: dose 6 mg/kg, route intravenous; settings: in vivo
[20] = AUC (0 to infinity) in healthy human at 4 mg/kg, iv administered as 30 mins infusion every 24 hrs measured on day 1; assay type: ADME, organism-based; design: time infinity, dose 4 mg/kg, route intravenous; settings: plasma
[21] = Renal clearance in adult human with hepatic impairment at 6 mg/kg, iv administered as single dose 30 mins infusion; assay type: ADME, organism-based, Kidney; design: dose 6 mg/kg, route intravenous; settings: in vivo, read-out: CL_renal (converted)
[22] = AUC (0 to infinity) in healthy human subjects at 10 mg/kg, iv administered as 30 mins infusion every 24 hrs measured on day 1; assay type: ADME, organism-based; design: time infinity, dose 10 mg/kg, route intravenous; settings: plasma
[23] = Volume of distribution at steady state in adult human with hepatic impairment at 6 mg/kg, iv administered as single dose 30 mins infusion; assay type: ADME, organism-based; design: dose 6 mg/kg, route intravenous; settings: in vivo, read-out: Vdss
[24] = Mean residence time in cancer patient with neutropenic fever at 6 mg/kg, iv administered as 30 mins infusion every 24 hrs; assay type: ADME, organism-based; design: dose 6 mg/kg, route intravenous; settings: human, in vivo
Summary of the method: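 Patients with neutropenic fever; 6 mg/kg by total body weight, 30-min IV infusion every 24 h; serial plasma sampling predose to 24 h after infusion start. Total plasma drug by validated HPLC; mean residence time from noncompartmental analysis of concentration-time data.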

[25] = Clearance in morbidly obese human at 4 mg/kg, iv administered as single dose 30 mins infusion; assay type: ADME, organism-based; design: dose 4 mg/kg, route intravenous; settings: in vivo
[26] = Clearance in young healthy human at 4 mg/kg, iv administered as single dose 30 mins infusion; assay type: ADME, organism-based; design: dose 4 mg/kg, route intravenous; settings: in vivo
[27] = Renal clearance in nonobese adult human at 4 mg/kg, iv administered as single dose 30 mins infusion; assay type: ADME, organism-based, Kidney; design: dose 4 mg/kg, route intravenous; settings: in vivo, read-out: CL_renal (converted)
[28] = AUC (0 to infinity) in adult human with hepatic impairment at 6 mg/kg, iv administered as single dose 30 mins infusion; assay type: ADME, organism-based; design: time infinity, dose 6 mg/kg, route intravenous; settings: plasma
[29] = Renal clearance in moderately obese adult human at 4 mg/kg, iv administered as single dose 30 mins infusion; assay type: ADME, organism-based, Kidney; design: dose 4 mg/kg, route intravenous; settings: in vivo, read-out: CL_renal (converted)
[30] = Renal clearance in adult human subjects at 6 mg/kg, iv administered as single dose 30 mins infusion; assay type: ADME, organism-based, Kidney; design: dose 6 mg/kg, route intravenous; settings: in vivo, read-out: CL_renal (converted)
[31] = Plasma protein binding in human after 0.5 hrs; assay type: ADME, cell-free; settings: read-out: PPB (converted)
Summary of the method: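 Neutropenic-fever oncology patients received 6 mg/kg IV daptomycin; serum was drawn 0.5, 2 and 8 h after the end of infusion. Free drug was obtained by ultrafiltration (30,000-MW cutoff) and quantified by HPLC against a saline-matrix curve of 0.25–100 μg/ml, with total plasma drug also measured. Percent bound was (total − free)/total × 100; results are given as mean ± SD.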

[32] = Half life in healthy human at 4 mg/kg, iv administered as 30 mins infusion every 24 hrs measured on day 1; assay type: ADME, organism-based; design: dose 4 mg/kg, route intravenous; settings: in vivo
[33] = Unbound fraction in healthy human plasma at 6 mg/kg, iv administered as 30 mins infusion every 24 hrs measured on day 7; assay type: ADME, organism-based; design: dose 6 mg/kg, route intravenous
[34] = Half life in old healthy human at 4 mg/kg, iv administered as single dose 30 mins infusion; assay type: ADME, organism-based; design: dose 4 mg/kg, route intravenous; settings: in vivo
[35] = AUC (0 to infinity) in healthy human at 4 mg/kg, iv administered as single dose 30 mins infusion; assay type: ADME, organism-based; design: time infinity, dose 4 mg/kg, route intravenous; settings: plasma
[36] = test system: Homo sapiens; test: Unbound clearance in healthy human at 8 mg/kg, iv administered as 30 mins infusion every 24 hrs measured on day 14; assay type: ADME, organism-based; design: dose 8 mg/kg, route intravenous; settings: in vivo
[37] = Cmax in morbidly obese adult human at 4 mg/kg, iv administered as single dose 30 mins infusion; assay type: ADME, organism-based; design: dose 4 mg/kg, route intravenous; settings: in vivo
[38] = Plasma concentration in old healthy human at 4 mg/kg, iv administered as single dose 30 mins infusion measured after 24 hrs; assay type: ADME, organism-based; design: dose 4 mg/kg, route intravenous
[39] = test system: Homo sapiens; test: Volume of distribution at steady state in healthy human at 4 mg/kg, iv administered as single dose 30 mins infusion; assay type: ADME, organism-based; design: dose 4 mg/kg, route intravenous; settings: in vivo, 0.5 h
[40] = test system: Homo sapiens; test: Unbound clearance in healthy human at 4 mg/kg, iv administered as 30 mins infusion every 24 hrs measured on day 7; assay type: ADME, organism-based; design: dose 4 mg/kg, route intravenous; settings: in vivo
[41] = Clearance in moderately obese adult human at 4 mg/kg, iv administered as single dose 30 mins infusion; assay type: ADME, organism-based; design: dose 4 mg/kg, route intravenous; settings: in vivo

Q: Which concentration at 24 h [1] does the source give for `CCCCCCCCCC(=O)N[C@@H](Cc1c[nH]c2ccccc12)C(=O)N[C@H](CC(N)=O)C(=O)N[C@@H](CC(=O)O)C(=O)N[C@@H]1C(=O)NCC(=O)N[C@@H](CCCN)C(=O)N[C@@H](CC(=O)O)C(=O)N[C@H](C)C(=O)N[C@@H](CC(=O)O)C(=O)NCC(=O)N[C@H](CO)C(=O)N[C@@H]([C@H](C)CC(=O)O)C(=O)N[C@@H](CC(=O)c2ccccc2N)C(=O)O[C@@H]1C` here?
A: 3390 ng/mL

Q: What about the half-life [2] of the same compound?
A: 6.83 h

Q: What about the half-life [3] of the same compound?
A: 7.9 h

Q: And the Tmax [4]?
A: 0.6 h

Q: What about the clearance [5] of the same compound?
A: 0.152 mL/min/kg

Q: What about the dose excreted at 0.5 h [6] of the same compound?
A: 39.8%

Q: What about the Cmax [7] of the same compound?
A: 53200 ng/mL

Q: And the Cmax [8]?
A: 48900 ng/mL

Q: What about the Cmax [9] of the same compound?
A: 46300 ng/mL

Q: And the AUC(0-inf) [10]?
A: 1280 µg·h/mL

Q: What about the clearance [11] of the same compound?
A: 0.109 mL/min/kg

Q: What about the dose excreted at 0.5 h [12] of the same compound?
A: 48.6%

Q: And the MIC90 [13]?
A: < 1 µg/mL

Q: And the Vd [14]?
A: 0.11 L/kg

Q: What about the AUC(0-inf) [15] of the same compound?
A: 747 µg·h/mL

Q: What about the CL [16] of the same compound?
A: 1.41 mL/min/kg

Q: And the half-life [17]?
A: 7.34 h

Q: What about the Cmax [18] of the same compound?
A: 139000 ng/mL

Q: What about the Vd [19] of the same compound?
A: 0.101 L/kg

Q: What about the AUC(0-inf) [20] of the same compound?
A: 425 µg·h/mL

Q: What about the CL renal at 0.5 h [21] of the same compound?
A: 0.0608 mL/min/kg

Q: What about the AUC(0-inf) [22] of the same compound?
A: 1010 µg·h/mL

Q: What about the Vd [23] of the same compound?
A: 0.08 L/kg

Q: And the MRT [24]?
A: 11.9 h

Q: And the clearance [25]?
A: 0.118 mL/min/kg

Q: What about the clearance [26] of the same compound?
A: 0.252 mL/min/kg

Q: And the CL renal at 0.5 h [27]?
A: 0.139 mL/min/kg

Q: What about the AUC(0-inf) [28] of the same compound?
A: 867 µg·h/mL

Q: And the CL renal at 0.5 h [29]?
A: 0.156 mL/min/kg

Q: What about the CL renal at 0.5 h [30] of the same compound?
A: 0.0453 mL/min/kg

Q: And the fraction unbound at 0.5 h [31]?
A: 0.058

Q: And the half-life [32]?
A: 7.4 h

Q: What about the fraction unbound at 7 day [33] of the same compound?
A: 0.08

Q: What about the half-life [34] of the same compound?
A: 11.8 h

Q: And the AUC(0-inf) [35]?
A: 530 µg·h/mL

Q: What about the CL [36] of the same compound?
A: 0.745 mL/min/kg

Q: What about the Cmax [37] of the same compound?
A: 67000 ng/mL

Q: And the concentration at 24 h [38]?
A: 6380 ng/mL

Q: What about the Vdss [39] of the same compound?
A: 6057 mL

Q: And the CL [40]?
A: 1.05 mL/min/kg

Q: And the clearance [41]?
A: 0.271 mL/min/kg

Source: ChEMBL document CHEMBL1649119, “Daptomycin pharmacokinetics in adult oncology patients with neutropenic fever” (Antimicrob Agents Chemother, 2009)
